# Measured values as given in ChEMBL document CHEMBL4316592, “Synthesis of new derivatives of boehmeriasin A and their biological evaluation in liver cancer” (Eur J Med Chem, 2019).
# The source made the active and inactive calls. The rule behind the calls is not given here.
# Experiments:
# [1] = test system: MCF-10A; experiment: Cytotoxicity against human MCF10A cells after 72 hrs by SRB assay; assay type: cell-based
# [2] = test system: Huh-7; experiment: Induction of apoptosis in human HuH7 cells assessed as late apoptotic cells at 1 uM after 48 hrs by Annexin V-FITC/propidium iodide staining-based flow cytometric analysis (reference value: 2.53%); assay type: functional
# [3] = test system: Huh-7; experiment: Induction of apoptosis in human HuH7 cells assessed as viable cells at 1 uM after 48 hrs by Annexin V-FITC/propidium iodide staining-based flow cytometric analysis (reference value: 97.42%); assay type: functional; settings: Huh-7, 48 h, read-out: Activity
# [4] = test system: Huh-7; experiment: Induction of apoptosis in human HuH7 cells assessed as early apoptotic cells at 1 uM after 48 hrs by Annexin V-FITC/propidium iodide staining-based flow cytometric analysis (reference value: 0.02%); assay type: functional
# [5] = test system: Mahlavu; experiment: Induction of apoptosis in human Mahlavu cells assessed as apoptotic body formation at 1 uM by Hoechst staining-based assay; assay type: functional, cell-based
# [6] = test system: Huh-7; experiment: Induction of apoptosis in human HuH7 cells assessed as late apoptotic cells at 1 uM after 24 hrs by Annexin V-FITC/propidium iodide staining-based flow cytometric analysis (reference value: 2.51%); assay type: functional
# [7] = test system: Huh-7; experiment: Induction of apoptosis in human HuH7 cells assessed as early apoptotic cells at 1 uM after 24 hrs by Annexin V-FITC/propidium iodide staining-based flow cytometric analysis (reference value: 0.17%); assay type: functional
# [8] = test system: Huh-7; experiment: Induction of apoptosis in human HuH7 cells assessed as early apoptotic cells at 1 uM after 72 hrs by Annexin V-FITC/propidium iodide staining-based flow cytometric analysis (reference value: 0.03%); assay type: functional
# [9] = test system: Mahlavu; experiment: Induction of apoptosis in human Mahlavu cells assessed as necrotic cells at 1 uM after 48 hrs by Annexin V-FITC/propidium iodide staining-based flow cytometric analysis (reference value: 0.07%); assay type: functional
# [10] = test system: Mahlavu; experiment: Induction of apoptosis in human Mahlavu cells assessed as chromatin condensation at 1 uM by Hoechst staining-based assay; assay type: functional, cell-based
# [11] = test system: Huh-7; experiment: Cytotoxicity against human HuH7 cells after 72 hrs by SRB assay; assay type: functional, cell-based
# Outline: (§1)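 SRB assay. Cells plated per well (HCT116 3000; Huh7, Hep3B, HepG2, MCF-7 2000; Mahlavu, FOCUS, SNU475 1000) and grown 24 h. Compounds came from 20 mM DMSO stocks and were tested in triplicate, 40 to 2,5 (or 2,5 to 0,03) per printed range, for 72 h. Cells fixed in 10% TCA, stained with 0.4% SRB, dye dissolved in 10 mM Tris, A515 read. IC50 derived after DMSO normalization.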
# [12] = test system: MCF7; experiment: Cytotoxicity against human MCF7 cells after 72 hrs by SRB assay; assay type: functional, cell-based; outline: as §1
# [13] = test system: Huh-7; experiment: Induction of apoptosis in human HuH7 cells assessed as necrotic cells at 1 uM after 72 hrs by Annexin V-FITC/propidium iodide staining-based flow cytometric analysis (reference value: 0.43%); assay type: functional
# [14] = test system: Mahlavu; experiment: Induction of apoptosis in human Mahlavu cells assessed as early apoptotic cells at 1 uM after 48 hrs by Annexin V-FITC/propidium iodide staining-based flow cytometric analysis (reference value: 0%); assay type: functional
# [15] = test system: Mahlavu; experiment: Induction of apoptosis in human Mahlavu cells assessed as necrotic cells at 1 uM after 24 hrs by Annexin V-FITC/propidium iodide staining-based flow cytometric analysis (reference value: 0.13%); assay type: functional
# [16] = test system: Mahlavu; experiment: Induction of apoptosis in human Mahlavu cells assessed as early apoptotic cells at 1 uM after 72 hrs by Annexin V-FITC/propidium iodide staining-based flow cytometric analysis (reference value: 0.24%); assay type: functional
# [17] = test system: Huh-7; experiment: Induction of apoptosis in human HuH7 cells assessed as necrotic cells at 1 uM after 24 hrs by Annexin V-FITC/propidium iodide staining-based flow cytometric analysis (reference value: 0.03%); assay type: functional
# [18] = test system: Mahlavu; experiment: Induction of apoptosis in human Mahlavu cells assessed as viable cells at 1 uM after 48 hrs by Annexin V-FITC/propidium iodide staining-based flow cytometric analysis (reference value: 98.48%); assay type: functional; settings: read-out: Activity
# [19] = test system: Huh-7; experiment: Induction of apoptosis in human HuH7 cells assessed as late apoptotic cells at 1 uM after 72 hrs by Annexin V-FITC/propidium iodide staining-based flow cytometric analysis (reference value: 2.34%); assay type: functional
# [20] = test system: Mahlavu; experiment: Induction of apoptosis in human Mahlavu cells assessed as necrotic cells at 1 uM after 72 hrs by Annexin V-FITC/propidium iodide staining-based flow cytometric analysis (reference value: 0.22%); assay type: functional
# [21] = test system: MCF-12A; experiment: Cytotoxicity against human MCF12A cells after 72 hrs by SRB assay; assay type: cell-based
# [22] = test system: Mahlavu; experiment: Induction of apoptosis in human Mahlavu cells assessed as late apoptotic cells at 1 uM after 72 hrs by Annexin V-FITC/propidium iodide staining-based flow cytometric analysis (reference value: 3.48%); assay type: functional
# [23] = test system: Mahlavu; experiment: Induction of apoptosis in human Mahlavu cells assessed as early apoptotic cells at 1 uM after 24 hrs by Annexin V-FITC/propidium iodide staining-based flow cytometric analysis (reference value: 0.09%); assay type: functional
# [24] = test system: Huh-7; experiment: Induction of apoptosis in human HuH7 cells assessed as necrotic cells at 1 uM after 48 hrs by Annexin V-FITC/propidium iodide staining-based flow cytometric analysis (reference value: 0.02%); assay type: functional
# [25] = test system: Mahlavu; experiment: Induction of apoptosis in human Mahlavu cells assessed as viable cells at 1 uM after 24 hrs by Annexin V-FITC/propidium iodide staining-based flow cytometric analysis (reference value: 98.51%); assay type: functional; settings: read-out: Activity
# [26] = test system: Huh-7; experiment: Induction of apoptosis in human HuH7 cells assessed as viable cells at 1 uM after 72 hrs by Annexin V-FITC/propidium iodide staining-based flow cytometric analysis (reference value: 97.20%); assay type: functional; settings: Huh-7, 72 h, read-out: Activity
# [27] = test system: Huh-7; experiment: Induction of apoptosis in human HuH7 cells assessed as viable cells at 1 uM after 24 hrs by Annexin V-FITC/propidium iodide staining-based flow cytometric analysis (reference value: 97.30%); assay type: functional; settings: Huh-7, 24 h, read-out: Activity
# [28] = test system: Mahlavu; experiment: Induction of apoptosis in human Mahlavu cells assessed as late apoptotic cells at 1 uM after 48 hrs by Annexin V-FITC/propidium iodide staining-based flow cytometric analysis (reference value: 1.45%); assay type: functional
# [29] = test system: Mahlavu; experiment: Induction of apoptosis in human Mahlavu cells assessed as viable cells at 1 uM after 72 hrs by Annexin V-FITC/propidium iodide staining-based flow cytometric analysis (reference value: 96.05%); assay type: functional; settings: read-out: Activity
# [30] = test system: Mahlavu; experiment: Cytotoxicity against human Mahlavu cells after 72 hrs by SRB assay; assay type: functional, cell-based; outline: as §1
# [31] = test system: Mahlavu; experiment: Induction of apoptosis in human Mahlavu cells assessed as late apoptotic cells at 1 uM after 24 hrs by Annexin V-FITC/propidium iodide staining-based flow cytometric analysis (reference value: 1.28%); assay type: functional
# [32] = test system: HCT-116; experiment: Cytotoxicity against human HCT116 cells after 72 hrs by SRB assay; assay type: functional, cell-based; outline: as §1
# [33] = test system: HepG2; experiment: Cytotoxicity against human HepG2 cells after 72 hrs by SRB assay; assay type: functional, cell-based; settings: hepg2; outline: as §1
# [34] = Cytotoxicity against human FOCUS cells after 72 hrs by SRB assay; assay type: functional, cell-based; outline: as §1
# [35] = test system: SNU-475; experiment: Cytotoxicity against human SNU475 cells after 72 hrs by SRB assay; assay type: functional, cell-based; outline: as §1
# [36] = test system: Hep 3B2; experiment: Cytotoxicity against human Hep3B cells after 72 hrs by SRB assay; assay type: functional, cell-based; outline: as §1
# [37] = test system: Huh-7; experiment: Induction of apoptosis in human HuH7 cells assessed as increase in cytochrome C levels by Hoechst staining-based assay; assay type: functional, cell-based
# Outline: (§2)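 Cells were seeded on coverslips and treated after 24 h with compound at a single concentration for 72 h. Camptothecin was the positive control, with DMSO solvent control at matched volume. Cells were fixed in ice-cold methanol for 15 min, then given anti-cytochrome c (1:100 in 0.1% TBS-Tween) for 1 h and FITC secondary (1:200) for 1 h. Nuclei were counterstained and imaged by fluorescence microscopy.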
# [38] = test system: Mahlavu; experiment: Induction of apoptosis in human Mahlavu cells assessed as increase in cytochrome C levels by Hoechst staining-based assay; assay type: functional, cell-based; outline: as §2
# [39] = Homo sapiens, Huh-7, 72 h, read-out: IC50
# [40] = Homo sapiens, MCF7, 72 h, read-out: IC50
# [41] = Homo sapiens, MCF-12A, 72 h, read-out: IC50
# [42] = Homo sapiens, Mahlavu, 72 h, read-out: IC50
# [43] = Homo sapiens, HCT-116, 72 h, read-out: IC50
smiles,measurement,setting,value
COc1ccc2c3c(c4cc(OC)c(OC)cc4c2c1)CN1CCCC[C@@H]1[C@@H]3O (racemic),IC50,[1],0.14 µM
same,Activity,[2],6.75%
same,viability at 1 µM,[3],93%
same,Activity,[4],0.07%
same,Activity,[5],Active
same,Activity,[6],0.82%
same,Activity,[7],0.05%
same,Activity,[8],0%
same,Activity,[9],0.54%
same,Activity,[10],Active
same,IC50,[11]; [39],0.017 µM
same,IC50,[12]; [40],0.021 µM
same,Activity,[13],0.16%
same,Activity,[14],0%
same,Activity,[15],0.58%
same,Activity,[16],0%
same,Activity,[17],0.02%
same,viability at 1 µM,[18],70.2%
same,Activity,[19],16.83%
same,Activity,[20],1.59%
same,IC50,[21]; [41],0.1 µM
same,Activity,[22],69.05%
same,Activity,[23],0.03%
same,Activity,[24],0.21%
same,viability at 1 µM,[25],92.7%
same,viability at 1 µM,[26],83%
same,viability at 1 µM,[27],99.1%
same,Activity,[28],29.29%
same,viability at 1 µM,[29],29.4%
same,IC50,[30]; [42],> 0.05 µM
same,Activity,[31],6.72%
same,IC50,[32]; [43],0.007 µM
COc1ccc2c3c(c4cc(OC)c(OC)cc4c2c1)CN1CCCC[C@@H]1[C@H]3O (racemic),IC50,[1],0.8 µM
same,Activity,[2],3.38%
same,viability at 1 µM,[3],96.4%
same,Activity,[4],0.07%
same,Activity,[5],Active
same,Activity,[6],0.81%
same,Activity,[7],0%
same,Activity,[8],0.05%
same,Activity,[9],0.32%
same,Activity,[10],Active
same,IC50,[11]; [39],0.306 µM
same,IC50,[12]; [40],0.016 µM
same,Activity,[13],0.23%
same,Activity,[14],0%
same,Activity,[15],0.33%
same,Activity,[16],0%
same,Activity,[17],0.07%
same,viability at 1 µM,[18],93.8%
same,Activity,[19],4.69%
same,Activity,[20],0.61%
same,IC50,[21]; [41],> 0.05 µM
same,Activity,[22],10.53%
same,Activity,[23],0.02%
same,Activity,[24],0.13%
same,viability at 1 µM,[25],96.2%
same,viability at 1 µM,[26],95%
same,viability at 1 µM,[27],99.1%
same,Activity,[28],5.9%
same,viability at 1 µM,[29],88.9%
same,IC50,[30]; [42],> 0.05 µM
same,Activity,[31],3.47%
same,IC50,[32]; [43],0.043 µM
COc1ccc(/C=C(/C(=O)NCCCn2ccnc2)c2ccc(OC)c(OC)c2)cc1,IC50,[11]; huh-7,Not Active
same,IC50,[30]; mahlavu,Not Active
COc1ccc2c3c(c4cc(OC)c(OC)cc4c2c1)CN1CCCCC1C3=O (configuration not stated),IC50,[33],Not Active
same,IC50,[11]; [39],12 µM
same,IC50,[12]; [40],7 µM
same,IC50,"[34]; Homo sapiens, 72 h, read-out: IC50",5 µM
same,IC50,[21]; mcf-12a,Non-Toxic
same,IC50,[30]; [42],35 µM
same,IC50,[32]; [43],8.1 µM
same,IC50,"[35]; Homo sapiens, SNU-475, 72 h, read-out: IC50",19.1 µM
same,IC50,"[36]; Homo sapiens, Hep3B, 72 h, read-out: IC50",45 µM
COc1ccc2cc(CNCCCn3ccnc3)c3cc(OC)c(OC)cc3c2c1,IC50,[11]; huh-7,Not Active
same,IC50,[30]; mahlavu,Not Active
COc1ccc(/C=C(/CNCCCn2ccnc2)c2ccc(OC)c(OC)c2)cc1,IC50,[11]; [39],9.3 µM
same,IC50,[30]; [42],13.8 µM
COc1ccc2cc(C(=O)NCCCn3ccnc3)c3cc(OC)c(OC)cc3c2c1,IC50,[11]; [39],19.2 µM
same,IC50,[30]; [42],54 µM
COc1ccc2cc(CN3CCCCC3C(=O)[O-])c3cc(OC)c(OC)cc3c2c1.[K+] (configuration not stated),IC50,[33],Not Active
same,IC50,[11]; huh-7,Not Active
same,IC50,[12]; mcf7,Not Active
same,IC50,[34],Not Active
same,IC50,[21]; mcf-12a,Non-Toxic
same,IC50,[30]; mahlavu,Not Active
same,IC50,[32]; hct-116,Not Active
same,IC50,[35]; snu-475,Not Active
same,IC50,[36]; hep 3b2,Not Active
CC[C@@]1(O)C(=O)OCc2c1cc1n(c2=O)Cc2cc3ccccc3nc2-1,Activity,[37],Active
same,Activity,[38],Active
